pIC50: −log10 of the molar value. Activity calls are given as the source filed them. No cut-off for these calls is given here.
Columns and labels:
HCT-116 [1] = assay: Cell cycle arrest in human HCT116 cells assessed as accumulation at G2/M phase at 4.80 uM after 48 hrs; assay type: functional
Outline: (§1)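 Cells seeded at 8 · 10^5 per 60 mm dish, allowed to settle 24 h (37 °C, 5% CO2), then exposed to the drug for 24 or 48 h. Adherent plus floating cells (5 · 10^5) were fixed in cold 70% ethanol at −20 °C overnight, treated with RNase A (100 µg/mL) and stained with propidium iodide (20 µg/mL) in Vindelov's solution for 30 min at RT. Flow cytometry used 488 nm excitation, FL-2 at 585 ± 21 nm, and histograms were modelled for G0/G1, S and G2/M fractions.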

HCT-116 [2] = assay: Induction of DNA fragmentation in human HCT116 cells after 48 hrs; assay type: functional, cell-based
Outline: (§2)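 HCT-116 cells were treated for 24 or 48 h. Adherent and floating cells (5 × 10^5) were pooled, fixed in cold 70% ethanol and held overnight at −20 °C. Samples were treated with RNase A (100 µg/mL) and stained with propidium iodide (20 µg/mL) in Vindelov's solution for 30 min at RT. Flow cytometry used 488 nm excitation with emission at 585 nm. Subdiploid (subG0/G1) particles were scored on a logarithmic scale, with debris gated out on FSC × SSC.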

DNA [3] = assay: Binding affinity to calf thymus DNA at 4 uM by fluorescence spectrophotometric titration; assay type: nucleic-acid assay; conditions: Bos taurus
Outline: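 ctDNA sonicated in TE buffer, concentration taken from A260 and given in base pairs. Compound (4 µM) in 0.01 M Tris, pH 7.4, 25 °C titrated with ctDNA (0–55 µM bp) until spectra stopped changing. Excitation 424 nm, slit widths 10 nm; binding constant derived from the change in emission.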

DNA [4] = assay: Binding affinity to calf thymus DNA at 50 uM by circular dichroism spectrophotometric titration; assay type: nucleic-acid assay; conditions: Bos taurus
HeLa [5] = assay: Cytotoxicity against human HeLa cells after 48 hrs by MTT assay; assay type: functional, cell-based
HeLa [6] = assay: Cytotoxicity against human HeLa cells after 72 hrs by MTT assay; assay type: functional, cell-based
HCT-116 [7] = assay: Cytotoxicity against human HCT116 cells after 48 hrs by MTT assay; assay type: functional, cell-based; conditions: HCT-116, 48 h
HCT-116 [8] = assay: Cytotoxicity against human HCT116 cells after 72 hrs by MTT assay; assay type: functional, cell-based; conditions: Homo sapiens, HCT-116, 72 h
HeLa [9] = assay: Antiproliferative activity against human HeLa cells assessed as increase of floating cells in total cell population at 3.50 uM after 24 hrs; assay type: functional
Outline: (§3)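 Cells seeded (8 · 10^5 per 60 mm dish), allowed to settle 24 h at 37 °C, 5% CO2, then treated with a single concentration for 24 or 48 h. Adherent and floating cells counted by Coulter counter. Total cell number given as % of untreated control; floating cells as % of total cell number.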

HeLa [10] = assay: Antiproliferative activity against human HeLa cells assessed as increase of floating cells in total cell population at 3.50 uM after 48 hrs; assay type: functional; outline: as §3
HeLa [11] = assay: Antiproliferative activity against human HeLa cells assessed as decrease in total cell population at 3.50 uM after 48 hrs; assay type: functional; set-up: scale not given: the % may be the effect or the level left; outline: as §3
HCT-116 [12] = assay: Antiproliferative activity against human HCT116 cells assessed as increase of floating cells in total cell population at 4.80 uM after 24 hrs; assay type: functional; outline: as §3
HCT-116 [13] = assay: Antiproliferative activity against human HCT116 cells assessed as decrease in total cell population at 4.80 uM after 24 hrs; assay type: functional; set-up: scale not given: the % may be the effect or the level left; outline: as §3
HCT-116 [14] = assay: Antiproliferative activity against human HCT116 cells assessed as increase of floating cells in total cell population at 4.80 uM after 48 hrs; assay type: functional; outline: as §3
HCT-116 [15] = assay: Antiproliferative activity against human HCT116 cells assessed as decrease in total cell population at 4.80 uM after 48 hrs; assay type: functional; set-up: scale not given: the % may be the effect or the level left; outline: as §3
HeLa [16] = assay: Induction of apoptosis in human HeLa cells at 3.50 uM after 24 hrs; assay type: functional
Outline: (§4)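 After 24 or 48 h of drug exposure, all cells were collected, combining trypsinised adherent cells with floating cells from the medium. Cells (1 × 10^6) were fixed in cold 70% ethanol overnight at −20 °C and stained with DAPI (10 µg/mL) for 30 min in the dark at RT. Under fluorescence microscopy, 300 cells per sample were scored, with condensed or fragmented nuclei counted as apoptotic.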

HeLa [17] = assay: Induction of apoptosis in human HeLa cells at 3.50 uM after 48 hrs; assay type: functional; outline: as §4
HCT-116 [18] = assay: Induction of apoptosis in human HCT116 cells at 4.80 uM after 48 hrs; assay type: functional; outline: as §4
HCT-116 [19] = assay: Induction of apoptosis in human HCT116 cells at 4.80 uM after 24 hrs; assay type: functional; outline: as §4
HeLa [20] = assay: Antiproliferative activity against human HeLa cells assessed as decrease in total cell population at 3.50 uM after 24 hrs; assay type: functional; set-up: scale not given: the % may be the effect or the level left; outline: as §3
HCT-116 [21] = assay: Induction of DNA fragmentation in human HCT116 cells after 24 hrs; assay type: functional, cell-based; outline: as §2
HeLa [22] = assay: Cell cycle arrest in human HeLa cells assessed as accumulation at G0/G1 phase at 3.50 uM after 24 hrs; assay type: functional; outline: as §1
HeLa [23] = assay: Cell cycle arrest in human HeLa cells assessed as accumulation at G0/G1 phase at 3.50 uM after 48 hrs; assay type: functional; outline: as §1
HCT-116 [24] = assay: (§5) Cell cycle arrest in human HCT116 cells assessed as accumulation at G0/G1 phase at 4.80 uM after 48 hrs; assay type: functional
Outline: (§6)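 Adherent plus floating cells (5 · 10^5) collected 24 or 48 h after treatment, fixed in cold 70% ethanol at −20 °C overnight, washed in PBS. RNase A (100 µg/mL) and propidium iodide (20 µg/mL) in Vindelov's solution, 30 min at RT. Flow cytometry with 488 nm excitation, emission 585 ± 21 nm; % cells per cycle phase from DNA content histograms.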

HCT-116 [25] = assay: as §5; assay type: functional; outline: as §6; remark: listed apart in the source
HeLa [26] = assay: Cell cycle arrest in human HeLa cells assessed as accumulation at S phase at 3.50 uM after 24 hrs; assay type: functional; outline: as §1
HeLa [27] = assay: Cell cycle arrest in human HeLa cells assessed as accumulation at S phase at 3.50 uM after 48 hrs; assay type: functional; outline: as §1
HCT-116 [28] = assay: Cell cycle arrest in human HCT116 cells assessed as accumulation at S phase at 4.80 uM after 48 hrs; assay type: functional; outline: as §1
HeLa [29] = assay: Cell cycle arrest in human HeLa cells assessed as accumulation at G2/M phase at 3.50 uM after 24 hrs; assay type: functional; outline: as §1
HeLa [30] = assay: Cell cycle arrest in human HeLa cells assessed as accumulation at G2/M phase at 3.50 uM after 48 hrs; assay type: functional; outline: as §1
[31] = in the assay text read “after 24 hrs” for “after 48 hrs”

CCCCCCNC(=O)Nc1ccc2cc3ccc(NC(=O)NCCCCCC)cc3nc2c1.Cl was tested, and the Activity (HCT-116 [1]) was 41.06%, the Activity (HCT-116 [1]; [31]) was 45.1% and the Activity (HCT-116 [2]) was “Active”. For the same molecule, the K (DNA [3]) was 0.9 ×10⁵ /M, the Activity (DNA [4]) was “Active” and the pIC50 (HeLa [5]) was 5.46. The pIC50 (HeLa [6]) was 5.43, the pIC50 (HCT-116 [7]) was 5.32 and the pIC50 (HCT-116 [8]) was 5.51. The Activity (HeLa [9]) was 4.21%, the Activity (HeLa [10]) was 4.41% and the Activity (HeLa [11]) was 91.16%. It also gave an Activity (HCT-116 [12]) of 77.94%, an Activity (HCT-116 [13]) of 48.1% and an Activity (HCT-116 [14]) of 88.55%. It also gave an Activity (HCT-116 [15]) of 19.84%, an Activity (HeLa [16]) of 0.75% and an Activity (HeLa [17]) of 1%. It also gave an Activity (HCT-116 [18]) of 12.67%, an Activity (HCT-116 [19]) of 5.67% and an Activity (HeLa [20]) of 87.42%. The Activity (HCT-116 [21]) was “Active”, the Activity (HeLa [22]) was 59.69% and the Activity (HeLa [23]) was 66.57%. For the same molecule, the Activity (HCT-116 [24]) was 36%, the Activity (HCT-116 [25]) was 35.98% and the Activity (HeLa [26]) was 27.08%. It also gave an Activity (HeLa [27]) of 21.55%, an Activity (HCT-116 [28]) of 22.97% and an Activity (HCT-116 [28]; [31]) of 21.38%. The Activity (HeLa [29]) was 13.24% and the Activity (HeLa [30]) was 11.88%.

Reference: ChEMBL document CHEMBL1157145, “Cytotoxic activity of proflavine diureas: synthesis, antitumor, evaluation and DNA binding properties of 1',1''-(acridin-3,6-diyl)-3',3''-dialkyldiureas” (Bioorg Med Chem, 2008)
